In ChEMBL document CHEMBL2202994, “Heteroaryl urea inhibitors of fatty acid amide hydrolase: structure-mutagenicity relationships for arylamine metabolites” (Bioorg Med Chem Lett, 2012) one finds IC50 and Activity data, which are given here for 2 compounds.

The term IC50 denotes the concentration that inhibits the measured activity by half. Higher therefore signals lower potency.

Some results are limits rather than exact numbers.

Data set [1] concerns the target T1, Fatty-acid amide hydrolase 1 (Homo sapiens, UniProt O00519).
T1 sequence (O00519 whole entry): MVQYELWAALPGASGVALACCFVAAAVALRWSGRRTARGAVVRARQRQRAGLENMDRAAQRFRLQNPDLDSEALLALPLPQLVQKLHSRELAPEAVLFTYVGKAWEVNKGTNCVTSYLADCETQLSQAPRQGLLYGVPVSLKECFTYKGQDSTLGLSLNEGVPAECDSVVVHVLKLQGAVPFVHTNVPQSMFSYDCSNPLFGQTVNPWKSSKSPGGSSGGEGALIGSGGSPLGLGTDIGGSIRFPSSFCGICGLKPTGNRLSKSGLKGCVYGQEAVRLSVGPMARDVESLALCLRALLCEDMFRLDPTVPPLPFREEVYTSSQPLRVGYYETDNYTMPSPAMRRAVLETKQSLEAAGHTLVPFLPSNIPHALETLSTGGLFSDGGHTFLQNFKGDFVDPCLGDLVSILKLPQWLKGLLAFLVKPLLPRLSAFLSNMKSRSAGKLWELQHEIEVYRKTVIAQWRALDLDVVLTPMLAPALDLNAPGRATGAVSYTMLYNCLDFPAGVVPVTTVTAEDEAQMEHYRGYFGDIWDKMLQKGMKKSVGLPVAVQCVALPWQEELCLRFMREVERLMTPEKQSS
Nature of the data set: Inhibition of human FAAH preincubated for 60 mins.

For data set [2], the target named is T2, Fatty-acid amide hydrolase 1 (Rattus norvegicus, UniProt P97612).
T2 sequence (P97612 whole entry): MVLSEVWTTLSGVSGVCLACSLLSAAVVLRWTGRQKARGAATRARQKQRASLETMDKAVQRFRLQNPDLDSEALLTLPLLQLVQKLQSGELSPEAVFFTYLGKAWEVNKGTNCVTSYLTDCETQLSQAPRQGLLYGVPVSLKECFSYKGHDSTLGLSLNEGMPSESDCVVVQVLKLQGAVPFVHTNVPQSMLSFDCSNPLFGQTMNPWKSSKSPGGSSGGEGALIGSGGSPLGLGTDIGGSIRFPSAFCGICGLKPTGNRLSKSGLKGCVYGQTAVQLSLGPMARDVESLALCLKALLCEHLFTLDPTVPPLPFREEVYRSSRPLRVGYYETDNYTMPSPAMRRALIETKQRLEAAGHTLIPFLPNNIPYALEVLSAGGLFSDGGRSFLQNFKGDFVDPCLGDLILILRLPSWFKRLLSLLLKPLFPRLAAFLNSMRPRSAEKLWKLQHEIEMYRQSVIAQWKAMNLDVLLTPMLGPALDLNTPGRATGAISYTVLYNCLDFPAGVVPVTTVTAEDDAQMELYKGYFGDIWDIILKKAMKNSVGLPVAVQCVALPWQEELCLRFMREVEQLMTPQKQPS
Briefly: Inhibition of rat FAAH preincubated for 60 mins.

The test system of data set [3] is Salmonella typhimurium. Nature of the data set: Genotoxicity in Salmonella typhimurium TA98 by Ames test in absence of S9 fractions. Format: toxicity, organism-based. Particulars: salmonella enterica subsp. enterica serovar typhimurium. The procedure, abridged:
(§1)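 Ames II liquid fluctuation microplate variant of the bacterial reverse mutation assay, run on the free heteroaryl amines released from the urea inhibitors. The TAMix strain mixture (TA7001–TA7006) detects base-pair substitutions and TA98 detects frameshift mutations. For metabolic activation, compounds were preincubated with rat liver S9 extract or run without it. Results were scored as positive or negative.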
(The Ames test uses bacterial strains that need an amino acid and regain growth without it when mutated back.)

For data set [4], the system named is Salmonella typhimurium. Nature of the data set: Genotoxicity in Salmonella typhimurium TAMix by Ames test in presence of S9 fractions. The data set is classed as toxicity, organism-based, S9 Fraction. Particulars: salmonella enterica subsp. enterica serovar typhimurium. The procedure, abridged:
as §1

Data set [5] deals with Salmonella typhimurium. Nature of the data set: Genotoxicity in Salmonella typhimurium TA98 by Ames test in presence of S9 fractions. Conditions: salmonella enterica subsp. enterica serovar typhimurium. Format: toxicity, organism-based, S9 Fraction. An outline of the steps: as §1
The test system of data set [6] is Salmonella typhimurium. Briefly: Genotoxicity in Salmonella typhimurium TAMix by Ames test in absence of S9 fractions. The data set is classed as toxicity, organism-based. Particulars: salmonella enterica subsp. enterica serovar typhimurium. An outline of the steps: as §1

As to `O=C(Nc1ccccc1)N1CCN(Cc2cccc(Oc3ccc(Cl)cc3)c2)CC1`, the IC50 in data set [1] was found to be 6 nM; in data set [2] it was 300 nM. The Activity entry with Salmonella typhimurium [3], in the data set on Salmonella typhimurium [4], in the data set on Salmonella typhimurium [5] and in the data set on Salmonella typhimurium [6] was “Non-toxic” throughout.
For `O=C(Nc1cn2ccccc2n1)N1CCN(Cc2cccc(Oc3ccc(Cl)cc3)c2)CC1`, the IC50 in data set [1] and in data set [2] was greater than 10000 nM each time. Besides, the Activity result in the data set with Salmonella typhimurium [3], with Salmonella typhimurium [4], with Salmonella typhimurium [5] and in the data set with Salmonella typhimurium [6] was “Non-toxic” in each case.
